Published values from different studies.
Compare with care: the assays were run in different laboratories.
CDK2: Cyclin-dependent kinase 2 (CDK2, Homo sapiens, UniProt P24941)

SMILES | target | test | test system | conditions | measurement | value
Cc1cc(S(=O)(=O)NCCO[C@H]2CC[C@H](CN3CCC(c4ccc5c(c4F)n(C)c(=O)n5C4CCC(=O)NC4=O)CC3)CC2)ccc1Nc1ncc(C(F)(F)F)c([C@H]2CC[C@@](C)(O)CC2)n1 (stereo partly drawn) | CDK2 | protein level, degrader, western blot | MKN-1 |  | Dmax | 86%
C1=C/COCc2cc(ccc2OCCN2CCCC2)Nc2nccc(n2)-c2cccc(c2)COC/1 | Cyclin-dependent kinase 2 homolog (CRK2, Plasmodium falciparum, UniProt P61075) | cell-free assay |  | 0.1 µM | remaining signal | 85%
C[C@H]1CN(CC2CCN(c3ccc(C4CCC(=O)NC4=O)cc3F)CC2)CC[C@H]1NS(=O)(=O)c1ccc(Nc2ncc(C(F)(F)F)c(N3CCC[C@](C)(O)C3)n2)c(F)c1 (stereo partly drawn) | CDK2 | protein level, degrader, western blot | TOV21G |  | Dmax | 93%
NC/C(=C\F)COc1cccc(Cn2c(=S)[nH]c(=O)c3[nH]cnc32)c1 | Voltage-dependent N-type calcium channel subunit alpha-1B (Cacna1b, Rattus norvegicus, UniProt Q02294) | ligand displacement, radioligand |  | 10 µM | inhibition | < 50%
Cc1cc(S(=O)(=O)NC2CCC(CC3CCN(c4ccc(C5CCC(=O)NC5=O)cc4)CC3)CC2)ccc1Nc1ncc(C(F)(F)F)c(N2CCC[C@](C)(O)C2)n1 (stereo partly drawn) | CDK2 | protein level, degrader, western blot | MKN-1 |  | Dmax | 80%
Cc1cc(=O)oc2cc(NC(=O)[C@H](CCCN=C(N)N)NC(=O)[C@H](CCCN=C(N)N)NC(=O)OCc3ccccc3)ccc12 | Cathepsin B (CTSB, Homo sapiens, UniProt P07858) | enzyme activity, substrate, fluorescence |  | pH 5 | Km | 858 µM
CCCCC(=O)Nc1ccc(-c2ccc3ncn(CCC)c(=O)c3c2)cn1 | Serine/threonine-protein kinase D3 (PRKD3, Homo sapiens, UniProt O94806) | binding, competition with immobilised ligand |  | 0.5 µM | remaining binding | 92%
Cc1cc(O)c(-c2ccc([C@@H](C)CN(C)C)cc2)c2c1[nH]c(=O)c1sccc12 | MAP kinase-activated protein kinase 3 (MAPKAPK3, Homo sapiens, UniProt Q16644) | enzyme activity, inhibitor |  | 0.1 µM | inhibition | -21.1%
C#Cc1cc(-c2cc(Nc3nc(N[C@@H](C)c4ccc(F)cn4)ncc3Cl)n[nH]2)ccc1C=O | Tyrosine-protein kinase Fyn (FYN, Homo sapiens, UniProt P06241) | enzyme activity, inhibitor |  | 0.2 µM | inhibition | 66.5%
Cc1cc(S(=O)(=O)NCCO[C@H]2CC[C@H](CN3CCC(c4ccc5c(c4)n(C)c(=O)n5C4CCC(=O)NC4=O)CC3)CC2)ccc1Nc1ncc(C(F)(F)F)c([C@H]2CC[C@@](C)(O)CC2)n1 (stereo partly drawn) | CDK2 | protein level, degrader, western blot | MKN-1 |  | Dmax | 90%
COc1cc(Br)cc(C2NC(=O)NC(C)=C2C(=O)OCc2ccccc2)c1O (stereo not drawn) | Voltage-dependent L-type calcium channel subunit alpha-1C (Cacna1c, Rattus norvegicus, UniProt P22002) | ion current, inhibitor, patch clamp | HEK293 | 10 µM | inhibition | > 60%
CCN1/C(=C/C(C)=O)Sc2ccc(F)cc21 | Alpha-1A adrenergic receptor (Adra1a, Rattus norvegicus, UniProt P43140) | ligand displacement, radioligand |  | 10 µM | inhibition | 1.54%
